# In the library only some 2.2% were active in any assay of this set; here they are far more common.
# NR2E3 ag-1 = activates human NR2E3 receptor. Q9Y5X4. CHO-S Gal4-NCOR/VP16-NR2E3 two-hybrid, luciferase. inhibition of corepressor binding, % at 3.98 µM. actives 0.35% (n = 360,000). AID 602229;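 active = inhibition above the mean of all tested compounds plus 3 SD, cut at about 70% in these data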;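 also: 0% = DMSO with NR2E3 transfected cells and 100% = cells lacking NR2E3 construct; higher means lower luciferase signal from less NR2E3 corepressor binding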
# NR2E3 ag-2 = NR2E3 (human) agonism; Q9Y5X4; GST-NR2E3/biotin-RetCOR TR-FRET, 1536-well; inhibition of corepressor binding, % at 4.78 µM; actives 0.12% (n = 320,000); AID 2300;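 active = percent inhibition above the cutoff of mean plus 3 SD of all tested compounds, set per screening campaign, cut at about 20% in these data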;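 also: 0% = DMSO wells and 100% = biotin wells as full block of FRET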
#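 System: GST-NR2E3 and biotin-RetCOR proteins; probe or stimulus: 7 nM biotin-RetCOR; doses: compound at 4.8 µM, single dose; schedule: Compound–protein incubation for 5 h at 4 °C; detection: time-resolved FRET; read-out: percent inhibition; controls: biotin wells as high control, 0.6% DMSO wells as low control; format: 1536-well plates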
# COUP-TFII inh = NR2F2 (human) inhibition, primary screen; HEK293T NGFI-A luciferase reporter, luminescence; P24468; inhibition, % at 8.6 µM; actives 0.7% (n = 370,000);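 active = inhibition above a per-plate cutoff, mean inhibition of test wells between control levels plus 3 SD, cut at about 38% in these data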;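 also: cells cotransfected with COUP-TFII expression vector driving the NGFI-A reporter; 0% = median of COUP-TF2 test wells and 100% = reporter-only cells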
# Target sequence (P24468 whole entry, looked up): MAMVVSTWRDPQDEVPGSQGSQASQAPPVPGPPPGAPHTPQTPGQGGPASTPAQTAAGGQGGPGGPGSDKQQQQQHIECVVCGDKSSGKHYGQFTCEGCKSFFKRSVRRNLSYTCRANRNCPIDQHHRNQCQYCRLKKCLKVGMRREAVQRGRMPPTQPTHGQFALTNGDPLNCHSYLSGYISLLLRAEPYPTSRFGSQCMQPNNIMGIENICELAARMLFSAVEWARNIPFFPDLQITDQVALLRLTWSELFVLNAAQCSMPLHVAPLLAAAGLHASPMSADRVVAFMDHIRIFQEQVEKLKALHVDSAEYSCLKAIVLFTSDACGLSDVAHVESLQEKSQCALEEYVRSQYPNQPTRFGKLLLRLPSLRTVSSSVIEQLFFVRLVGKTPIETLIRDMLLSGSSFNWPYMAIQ
# SMARCA2 activ = SMARCA2 function activation, primary screen. MG213 cells, MMTV-luciferase reporter, dexamethasone, overnight. activation, % at 9.1 µM. actives 1% (n = 370,000); in the data active = activation above about 7.8%;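 also: 0% = vehicle wells and 100% = reference activator wells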
# GalR3 antag = blocks the human galanin receptor 3; O60755; HEK293 GalR3-CNG cAMP membrane potential fluorescence; galR3 body fused to GalR1 C-terminus; inhibition, % at 3 µM; actives 0.44% (n = 360,000);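 active = inhibition above the screen-wide average plus 3 SD, cut at about 13% in these data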;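 also: forskolin and galanin both at EC90 stimulate the cells; cAMP rise reported by CNG channel membrane potential dye signal; 0% = forskolin plus galanin with DMSO and 100% = forskolin alone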
# NR2E3 ag conf = confirmation of human NR2E3 agonists. shares compounds with NR2E3 ag-1. CHO-S mammalian two-hybrid NR2E3-NCOR, luciferase luminescence. inhibition, % at 3.98 µM. actives 51% (n = 2,300). AID 624378;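 active = average inhibition above a cutoff equal to the mean inhibition of all tested compounds plus one SD, cut at about 70% in these data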;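 also: 0% = DMSO in NR2E3 cells and 100% = DMSO in cells lacking NR2E3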
# GAL4-VP16 luc = counter-screen for NR2E3 agonists: GAL4-VP16 reporter inhibitors. actives 29% (n = 2,300). shares compounds with NR2E3 ag-1. inhibition, % at 3.98 µM. CHO-S GAL4-VP16 luciferase reporter, luminescence;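 active = mean inhibition above a cutoff equal to the average over all tested compounds plus one standard deviation, cut at about 70% in these data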;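 also: luciferase from a UAS reporter driven by GAL4-VP16 transactivation; 0% = DMSO with VP16-transfected cells and 100% = DMSO with cells lacking VP16; higher means less reporter light so more repression of VP16 activity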
# * marks the source's active call; other numbers are inactive results; · = not tested or not shown.
SMILES,NR2E3 ag-1,NR2E3 ag-2,COUP-TFII inh,SMARCA2 activ,GalR3 antag,NR2E3 ag conf,GAL4-VP16 luc
C#CCOCCOCCOCCNc1nc(N2CCN(C(=O)Cn3cc(CCCN=C(N)N)nn3)CC2)nc(N2CCN(C(=O)[C@H](Cc3ccc(O)cc3)n3cc(CCO)nn3)CC2)n1,·,·,11,·,·,·,·
COC(=O)CCCn1cc(CN2CC=CS2(=O)=O)nn1,·,·,-13,-1,·,·,·
CC(C)CNC(=O)OCc1cn(Cc2ccc(F)c(F)c2)nn1,·,·,-15,1,·,·,·
COc1ccc(C)cc1Nc1n[n+](-c2ccccc2)c(-c2cc(OC)c(OC)cc2Br)s1,2,-2,12,-1,-7,·,·
Cc1ccc(C(=O)CCC(=O)N2CCN(c3ccccc3O)CC2)cc1,49,1,1,-1,-2,36,3
Cc1nn(Cc2ccc(Cl)cc2)c(C)c1NC(=O)c1cc(-c2ccc3c(c2)OCO3)on1,58,-1,-11,1,-8,74*,51
O=C(Nc1ccccc1C(=O)NCC1CC1)c1cccs1,·,·,12,-4,-4,·,·
COC(=O)c1c(C)oc2ccc(N(C(C)=O)S(=O)(=O)c3ccccc3)cc12,98*,5,3,-3,-8,84*,65
CC(c1cccs1)N(Cc1ccco1)C(=S)Nc1ccccc1Cl (centres undefined),-31,-1,3,-2,-2,·,·
O=c1cc(C(F)(F)F)nc(SC/C=C/c2ccccc2)[nH]1,52,1,·,·,·,77*,29
COc1ccccc1Cc1c(-c2ccccc2)nc2ccc(Br)cn12,-50,·,-27,0,-3,·,·
Cc1cc(C(=O)Nc2cccnc2)no1,-6,-3,·,·,·,·,·
CCCCN(C)C(=O)C1CCN(S(=O)(=O)c2ccc3[nH]c(=O)oc3c2)CC1,·,·,14,-4,·,·,·
COc1ccc(NC(=O)N2CCC(N(C)CCC(C)C)CC2)cc1OC,·,·,7,6,·,·,·
CCN(CC)C(=O)c1cccc(-c2csc(C(C)(O)c3ccc(F)c(F)c3)n2)c1 (centres undefined),51,·,·,·,·,42,39
CCCCCOC(=O)c1[nH]c2c(c1C)C(=O)CC(c1ccco1)C2 (centres undefined),52,8,·,·,·,-5,11
Cc1cc(/C=N/n2cnnc2)c(C)n1-c1ccc(OCc2ccccc2F)cc1,66,4,-6,-4,-13,96*,79*
C=CCn1c(O)c(N=NC(=S)Nc2ccc(OC)cc2)c2ccccc21,38,3,2,-2,-4,·,·
O=c1c(/C=N/OCc2ccc(Cl)cc2Cl)c[nH]n1-c1cccc(Cl)n1,62,4,0,0,3,98*,64
COc1cccc(C(=O)/C=C2\Sc3ccccc3N2C)c1,-64,5,-42,7,-1,·,·
Cc1ccc(N=C2NC(=O)CC(C(=O)Nc3ccc4c(c3)OCO4)S2)cc1 (centres undefined),-31,0,6,2,-2,·,·
Cc1ccc(C)c(N2CCN(S(=O)(=O)c3csc(C(N)=O)c3)CC2)c1,61,1,8,-3,-8,17,39
COc1cccc(-c2cc(C(=O)Nc3ccncc3)c3ccccc3n2)c1,-5,3,-6,-3,1,·,·
CC(CCN1CCC(C(O)(c2ccccc2)c2ccccc2)CC1)Oc1ccc(OC(F)(F)F)cc1 (centres undefined),·,·,29,-5,·,·,·
O=C(Nc1ccc([N+](=O)[O-])cc1)Nc1ccc(OC(F)F)c(Cl)c1,98*,6,19,-6,-7,99*,94*
SMILES,NR2E3 ag-1,NR2E3 ag-2,COUP-TFII inh,SMARCA2 activ,GalR3 antag,NR2E3 ag conf,GAL4-VP16 luc
O=S(=O)(Nc1cc(Cl)ccc1-n1cncn1)c1cc(Br)ccc1Br,92*,0,7,-5,-5,99*,85*
O=S(=O)(Nc1cccnc1Cl)c1ccc(-c2ccccc2)cc1,64,0,8,-1,-10,53,45
CC(C)N1CCc2c(sc(NC(=O)c3ccc([N+](=O)[O-])o3)c2C(N)=O)C1,48,2,-6,-8,-3,84*,50
O=[N+]([O-])c1ccccc1S(=O)(=O)N1CCC(c2cn3ccccc3n2)CC1,·,·,7,-6,·,·,·
Fc1cccc(CNC2CCC23CCC(c2ccccc2)CC3)c1 (centres undefined),·,·,-7,·,·,·,·
CC(=O)N1c2ccc(S(=O)(=O)N3CCC(C(=O)N4CCN(c5cccc(C(F)(F)F)c5)CC4)CC3)cc2CC1C (centres undefined),99*,-1,31,-3,-4,89*,76*
Cc1cccc(CSc2cccc3cccnc23)c1,88*,3,-7,5,-3,-51,-104
COC(=O)C1CN(Cc2cn(Cc3ccc(F)cc3)nn2)CCS(=O)(=O)N1Cc1ccc(F)cc1 (centres undefined),·,·,2,-2,·,·,·
[O-][n+]1c2c(c3c4non(O)c4ccc31)CCCC2,70,-3,-4,-4,-5,65,36
CCOC(=O)c1cnc(SCC(=O)Nc2cc(OC)ccc2OC)nc1N,69,2,10,-3,-8,45,67
COc1ccc(NC(=O)c2sc(=O)n(Cc3ccc(F)c(Cl)c3)c2C)cc1OC,57,·,15,-3,-1,76*,28
CCC(=O)Nc1ccc(NC(=O)c2ccco2)c(OC)c1,-95,0,-19,2,-3,·,·
COC(=O)c1[nH]c2c(c1C)C(=O)CC(c1cc(OC)c(OC)c(OC)c1)C2 (centres undefined),14,2,0,-3,-9,·,·
Cc1ccc(CNc2ncnc3cc(Cl)ccc23)cc1,87*,-3,11,-4,-11,90*,71*
Cc1nc(NC(C)c2ccccc2)c2oc3ccccc3c2n1 (centres undefined),62,0,28,-1,-3,81*,66
CCn1c(=O)n2n(c1=O)[C@H]1C[N+](Cc3ccc4c(c3)OCO4)=C(N)NC1=C(C)C2,·,·,-7,·,·,·,·
Nc1ccc(-c2cnc(-c3ccc(N)cc3)nc2)cc1,-142,-1,-41,2,-3,·,·
Cc1cc(/C=C(\C#N)C(=O)NCC2CCCO2)c(C)n1-c1ccc(Cl)cc1 (centres undefined),-74,-1,-33,6,-3,·,·
O=[N+]([O-])c1ccc(NC(=S)NCCc2ccc(F)cc2)cc1,63,-3,-12,-9,-7,77*,48

# Compound activity deposited in PubChem BioAssay by The Scripps Research Institute Molecular Screening Center.
